This is a sample that favours compounds with a hit; in the whole collection about 0.94% have one here.
UCH37 DUB inh: inhibitors of human deubiquitinating enzyme UCH37; purified proteasome/UCH37, Ub-AMC cleavage fluorescence; AID 588478; 330,000 compounds, 0.33% hits; inhibition, % (test concentration not listed);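 active = mean inhibition over replicate wells above about 20%, limit read from the data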
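Signal – fluorescence, ex 355 nm, em 460 nm · System – Proteasome-bound UCH37 · Input – 0.15 nM proteasome as dispensed · Timing – 30 min preincubation with enzyme, 25 min cleavage at room temperature · Read-out basis – percent inhibition of cleavage signal versus uninhibited and no-proteasome wells · Medium – Tris-HCl pH 7.4 with ATP-MgCl2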
aDG glyco act: increases alpha dystroglycan glycosylation. activation, % at 10 µM. Pro5-aDG cells, alpha-DG glycosylation AlphaScreen (IIH6); 0% Pro5, 100% B10-LARGE cell signal. 360,000 compounds, 0.22% hits. AID 624168;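 active = activation of at least 8% versus controls, or a plate z-score of at least 8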;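 also: Pro5 are CHO cells carrying HIG-tagged alpha-DG that lacks glycosylation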
PKA-R1A act: activators of PKA-R1A complex. PKA-R1A dissociation, Cy5-IP20 fluorescence polarization; scaled: DMSO 0%, 113 µM cGMP 100%. activation, % at 11.4 µM. 340,000 compounds, 0.083% hits;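 active = percent activation above the mean of all tested compounds plus 3 SD, cut at about 19% in these data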;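 also: higher means more PKAc released from R1A so a rise in polarization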
CTSL1 counter: cathepsin L1 inhibition, PFM18AAP counter-screen | recombinant F. hepatica cathepsin L1, Z-Leu-Arg-MCA fluorescence | inhibition, % at 5.96 µM | 300,000 compounds, 0.49% hits;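 active = inhibition above the mean of all tested compounds plus 3 SD, set per screening campaign, cut at about 17% in these data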
PKA-R2B act: activators of human PKA-R2B complex. activation, % at 11.4 µM. 340,000 compounds, 0.079% hits. P22694+P31323. PKA-R2B holoenzyme dissociation, Cy5-IP20 fluorescence polarization; R2B truncated from residue 108, S112A mutant; 0% DMSO only, 100% 113 µM cGMP;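 active = activation above a cutoff set at the mean over all compounds plus 3 SD, cut at about 18% in these data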;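 also: higher means more holoenzyme dissociation and a rise in polarization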
Target sequence (P31323 whole entry, looked up, other chains not shown, the tested form may be a part): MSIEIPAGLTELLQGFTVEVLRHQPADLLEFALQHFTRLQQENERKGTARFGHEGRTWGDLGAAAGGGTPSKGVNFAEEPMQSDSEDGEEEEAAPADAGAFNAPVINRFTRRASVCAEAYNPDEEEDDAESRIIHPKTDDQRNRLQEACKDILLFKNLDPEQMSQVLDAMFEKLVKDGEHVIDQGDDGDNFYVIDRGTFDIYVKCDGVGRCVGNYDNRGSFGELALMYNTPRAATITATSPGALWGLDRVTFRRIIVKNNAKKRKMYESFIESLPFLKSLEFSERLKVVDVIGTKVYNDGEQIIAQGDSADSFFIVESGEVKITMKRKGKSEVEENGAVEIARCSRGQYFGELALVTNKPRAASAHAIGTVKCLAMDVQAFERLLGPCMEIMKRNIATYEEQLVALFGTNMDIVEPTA
Of the large screens only hits and unclear results are named; the others gave an inactive call.

O=C1C(Cl)=C(N2CCOCC2)C(=O)N1c1cccc(Cl)c1	CTSL1 counter 57
CC(C)N1CCN(Cc2nc(-c3ccccc3)cs2)CC1CCO (centres undefined)	CTSL1 counter 20
Cc1ccc2c(c1)N(C(=O)CCC(=O)NC1CCCCCC1)CCO2	none
CN(C)c1ccc2nc3ccc(=O)cc-3sc2c1	none (no result: UCH37 DUB inh, CTSL1 counter)
CCOC(CNC(=O)c1ccc2c(c1)ncn2-c1ccc(F)c(F)c1)OCC	none
O=C(CC1(O)C(=O)Nc2ccc(Br)cc21)c1ccccc1 (centres undefined)	none (no result: UCH37 DUB inh, CTSL1 counter)
Cc1cccc(-n2c(C)cc(C=NNC(=O)c3ccc(CN4CCOCC4)cc3)c2C)c1	none (no result: aDG glyco act, PKA-R1A act, CTSL1 counter, PKA-R2B act)
N/C(=N\OS(=O)(=O)c1ccc2ccccc2c1)c1ccncc1	CTSL1 counter 43
Cc1c(NC(=O)COc2cccc(Cl)c2Cl)c(=O)n(-c2ccccc2)n1C	CTSL1 counter 23
O=[N+]([O-])/C=C/c1cn(Cc2ccc(Cl)cc2)c2ccccc12	UCH37 DUB inh 20
CCOC(=O)C1CCN(C(=O)c2c(C)oc3c2C(=O)c2ccccc2C3=O)CC1	aDG glyco act 4.3
O=C(O)/C=C/C(=O)N1N=C(c2ccco2)CC1c1ccco1 (centres undefined)	CTSL1 counter 35
O=C(CNC(=O)c1ccccc1)OCC(=O)N1c2ccccc2Sc2ccccc21	CTSL1 counter 34
CN1c2ccsc2C(O)=C(C(=S)Nc2ccccc2)S1(=O)=O	UCH37 DUB inh 21
COc1ccc(CC(=O)NN=C(C)CC(=O)N(C)c2ccccc2)cc1	none (no result: aDG glyco act, PKA-R1A act, CTSL1 counter, PKA-R2B act)
O=C(COC(=O)COc1cccc(F)c1)NCCC1=CCCCC1	none
COC(=O)CN(C#N)c1nc(NCc2ccccc2)nc(OC)n1	none (no result: CTSL1 counter)
CN1c2ccccc2C(O)=C(C(=S)Nc2ccccc2)S1(=O)=O	none
CCOC(=O)C(C(=O)OCC)N(C#N)c1nc(OC)nc(N(C)C)n1	CTSL1 counter 77
Cc1nn(-c2ccccc2)c(Cl)c1C=NNS(=O)(=O)c1ccc(Br)cc1	none (no result: aDG glyco act, PKA-R1A act, CTSL1 counter, PKA-R2B act)
C/C(CC(=O)Nc1ccc(Cl)c(Cl)c1)=N\NC(N)=S	CTSL1 counter 30 (no result: UCH37 DUB inh)
COCCn1c(SCC(=O)NC2CCCCC2)nnc1-c1ccco1	none
N#CCC(=O)NN=C1CCCCC1C1CCCCC1 (centres undefined)	none (no result: aDG glyco act, PKA-R1A act, CTSL1 counter, PKA-R2B act)
COc1ccccc1NS(=O)(=O)c1cccc(C(=O)NN=Cc2cn(-c3ccccc3)nc2-c2ccccc2)c1	none (no result: aDG glyco act, PKA-R1A act, CTSL1 counter, PKA-R2B act)
CSc1nc(N(C)C)nc(N(C#N)CCOC(C)=O)n1	none
O=C(/C=C/c1ccc(-c2ccccc2)o1)c1ccccc1	CTSL1 counter 64
Cc1ccc(NC(=O)COc2ccc(N(C)C(=O)C(C)(C)C)cc2)cc1S(=O)(=O)N1CCCCC1	aDG glyco act 4.6 (no result: CTSL1 counter)
COc1ccccc1C=NOCC(=O)NCc1ccc2c(c1)OCO2	none (no result: aDG glyco act, PKA-R1A act, CTSL1 counter, PKA-R2B act)
COc1cc(C=Nn2c(C3CCCCC3)n[nH]c2=S)ccc1O	none (no result: aDG glyco act, PKA-R1A act, CTSL1 counter, PKA-R2B act)
O=C(NN=Cc1ccc([N+](=O)[O-])o1)c1cn2ccc3ccccc3c2n1	none (no result: aDG glyco act, PKA-R1A act, CTSL1 counter, PKA-R2B act)
COc1ccc(N2C(=O)C(Cl)=C(N3CCOCC3)C2=O)cc1	none
CN(C)CCC=C1c2ccccc2CCc2ccccc21	UCH37 DUB inh 22 (no result: CTSL1 counter)
O=[N+]([O-])c1ccc(C2CCCCC2=NOCc2ccc(F)cc2)c([N+](=O)[O-])c1 (centres undefined)	none (no result: aDG glyco act, PKA-R1A act, CTSL1 counter, PKA-R2B act)
O=[N+]([O-])c1cccc(C=NNc2nccnc2Cl)c1	none (no result: aDG glyco act, PKA-R1A act, CTSL1 counter, PKA-R2B act)
Cc1cc(C(=O)CCl)c(C)n1CCc1ccc(Cl)cc1	CTSL1 counter 21
C=CCOc1ccccc1C=NNC(=O)Cc1ccc(C)cc1	none (no result: aDG glyco act, PKA-R1A act, CTSL1 counter, PKA-R2B act)
CC12CCC(CC1=NOC(=O)c1cccc([N+](=O)[O-])c1)C2(C)C (centres undefined)	none (no result: aDG glyco act, PKA-R1A act, CTSL1 counter, PKA-R2B act)
O=C(CN1CCN(Cc2ccccc2)CC1)NN=Cc1cccnc1	none (no result: aDG glyco act, PKA-R1A act, CTSL1 counter, PKA-R2B act)
O=C(NN=Cc1cc2c(cc1Br)OCO2)C1COc2ccccc2O1 (centres undefined)	none (no result: aDG glyco act, PKA-R1A act, CTSL1 counter, PKA-R2B act)
N/C(=N\OS(=O)(=O)c1ccccc1)c1ccncc1	CTSL1 counter 33
COc1ccccc1C=NNC(=O)c1cccc(NC(=O)c2ccccc2Cl)c1	none (no result: aDG glyco act, PKA-R1A act, CTSL1 counter, PKA-R2B act)
CCc1ccc(NC(=O)C(=O)NN=C(C)CC(=O)NCc2ccc(Cl)cc2)cc1	none (no result: aDG glyco act, PKA-R1A act, CTSL1 counter, PKA-R2B act)
O=C(/C=C/C=C/c1ccccc1)CC1(O)C(=O)N(CCc2ccccc2)c2ccccc21 (centres undefined)	CTSL1 counter 18 (no result: UCH37 DUB inh)
N/C(=N\OS(=O)(=O)c1ccccc1)c1cccnc1	none
Cc1ccccc1NC(=S)C1=C(O)c2sccc2N(C)S1(=O)=O	UCH37 DUB inh 23
CC(C)CCNC(=O)NC(=O)COC(=O)CNC(=O)C1CCCCC1	CTSL1 counter 26
CCOc1ccc(C(Nc2cccnc2)c2cc(Cl)c3cccnc3c2O)cc1 (centres undefined)	UCH37 DUB inh 22
Cc1c(C=O)c(Cl)n(C)c(=O)c1C#N	UCH37 DUB inh 21, CTSL1 counter 67
Cc1cccc(/N=C/c2nc(-c3ccccc3Br)oc2O)n1	CTSL1 counter 67 (no result: UCH37 DUB inh)
O=C(NCc1ccccc1)/C(=C/c1ccco1)NC(=O)c1ccco1	CTSL1 counter 28
COC(=O)c1c(NC(=O)Cc2ccccc2)sc(C)c1C	none

Source: PubChem BioAssay
